From ChEMBL document CHEMBL1137378, “Antibacterial agent discovery using thymidylate synthase biolibrary screening” (J Med Chem, 2006)
In brackets after ≈: the same amount, converted by molar mass. One block for each molecule: values may come before it.

What was measured:
Staphylococcus aureus [1] = experiment: Antibacterial activity against Staphylococcus aureus ATCC 29213; format: functional
In short: (§1)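 Wild-type strain panel (18 Gram-positive and Gram-negative strains). Bacteria grown in Mueller-Hinton broth at 37 °C for 24 h. Exponentially growing cultures diluted in sterile liquid medium to a final inoculum of about 1 × 10⁴ CFU/mL, then exposed to increasing compound concentrations. MIC taken as the lowest concentration with no evident bacterial growth.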

[2] = Specificity Index, Ki for human thymidylate synthase/Ki for Escherichia coli thymidylate synthase
[3] = Specificity Index, Ki for human thymidylate synthase/Ki for Lactobacillus casei thymidylate synthase
Escherichia coli [4] = experiment: Antibacterial activity against Escherichia coli 292; format: functional; in short: as §1
Dihydrofolate reductase = target: T1, Dihydrofolate reductase (Homo sapiens, UniProt P00374); experiment: Inhibition of human dihydrofolate reductase
T1 sequence (P00374 whole entry): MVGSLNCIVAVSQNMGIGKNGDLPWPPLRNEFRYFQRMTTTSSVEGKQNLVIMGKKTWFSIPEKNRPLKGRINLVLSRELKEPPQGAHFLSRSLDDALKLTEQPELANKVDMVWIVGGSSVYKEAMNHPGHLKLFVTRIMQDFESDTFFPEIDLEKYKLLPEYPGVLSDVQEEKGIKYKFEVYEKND
In short: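 Purified human DHFR assayed spectrophotometrically at 25 °C by the fall in A340 on DHF reduction. Ki from steady-state kinetics.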

Thymidylate synthase [5] = target: T2, Thymidylate synthase (Cryptococcus neoformans var. neoformans B-3501A, UniProt P0CS13); experiment: Inhibition of Cryptococcus neoformans thymidylate synthase
T2 sequence (P0CS13 whole entry): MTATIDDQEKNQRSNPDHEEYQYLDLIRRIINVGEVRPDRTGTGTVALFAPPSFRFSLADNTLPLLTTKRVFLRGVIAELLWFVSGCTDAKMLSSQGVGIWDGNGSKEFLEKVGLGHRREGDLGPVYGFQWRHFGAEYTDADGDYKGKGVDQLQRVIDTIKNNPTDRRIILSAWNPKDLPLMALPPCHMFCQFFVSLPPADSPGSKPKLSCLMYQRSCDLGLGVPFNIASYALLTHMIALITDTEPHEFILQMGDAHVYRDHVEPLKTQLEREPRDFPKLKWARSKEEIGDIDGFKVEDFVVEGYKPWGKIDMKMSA

Listeria monocytogenes [6] = experiment: Antibacterial activity against Listeria monocytogenes 8; format: functional; in short: as §1
[7] = tested on: Staphylococcus saprophyticus; experiment: Antibacterial activity against Staphylococcus saprophyticus ATCC 15305; format: functional; in short: as §1
Citrobacter = experiment: Antibacterial activity against Citrobacter 224; format: functional; in short: as §1
[8] = Specificity Index, Ki for human thymidylate synthase/Ki for Cryptococcus neoformans thymidylate synthase
In short: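 Specificity index is Ki of hTS divided by Ki of the pathogen TS (LcTS, EcTS or CnTS). Each enzyme was purified to >95% and assayed spectrophotometrically at 340 nm, 20 °C. Buffer was TES 50 mM pH 7.4 with MgCl2, formaldehyde, EDTA and 2-mercaptoethanol, plus dUMP 100 µM, mTHF 140 µM and enzyme 0.07 µM.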

Staphylococcus aureus [9] = experiment: Antibacterial activity against Staphylococcus aureus 341; format: functional; in short: as §1
Listeria monocytogenes [10] = experiment: Antibacterial activity against Listeria monocytogenes 4; format: functional; in short: as §1
Enterococcus faecalis = experiment: Antibacterial activity against Enterococcus faecalis ATCCC29212; format: functional; in short: as §1
[11] = tested on: Staphylococcus haemolyticus; experiment: Antibacterial activity against Staphylococcus haemolyticus ATCC 2997; format: functional; in short: as §1
Listeria monocytogenes [12] = experiment: Antibacterial activity against Listeria monocytogenes ATCC 4428; format: functional; in short: as §1
Listeria monocytogenes [13] = experiment: Antibacterial activity against Listeria monocytogenes 6; format: functional; in short: as §1
Staphylococcus aureus [14] = experiment: Antibacterial activity against Staphylococcus aureus 343; format: functional; in short: as §1
Streptococcus = experiment: Antibacterial activity against Streptococcus 42; format: functional; in short: as §1
Staphylococcus aureus [15] = experiment: Antibacterial activity against Staphylococcus aureus K28; format: functional; in short: as §1
Listeria monocytogenes [16] = experiment: Antibacterial activity against Listeria monocytogenes 5; format: functional; in short: as §1
Thymidylate synthase [17] = target: Thymidylate synthase (Escherichia coli, UniProt C3SWJ7); experiment: Inhibition of Escherichia coli thymidylate synthase
Chain of Thymidylate synthase (Escherichia coli, UniProt C3SWJ7) (C3SWJ7 whole entry): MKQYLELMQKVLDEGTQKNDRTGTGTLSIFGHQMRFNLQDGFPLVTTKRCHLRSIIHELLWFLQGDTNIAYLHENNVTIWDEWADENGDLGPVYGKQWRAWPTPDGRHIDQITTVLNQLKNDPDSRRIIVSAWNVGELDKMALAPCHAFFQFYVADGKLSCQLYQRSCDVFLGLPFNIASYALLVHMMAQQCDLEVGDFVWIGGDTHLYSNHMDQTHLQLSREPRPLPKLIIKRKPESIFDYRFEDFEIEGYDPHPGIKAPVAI

Escherichia coli [18] = experiment: Antibacterial activity against Escherichia coli 256; format: functional; in short: as §1
Homo sapiens = organism: Homo sapiens; experiment: Selectivity Index, Ki for human dihydrofolate reductase/Ki for human thymidylate synthase
Listeria monocytogenes [19] = experiment: Antibacterial activity against Listeria monocytogenes 3; format: functional; in short: as §1
Listeria monocytogenes [20] = experiment: Antibacterial activity against Listeria monocytogenes 7; format: functional; in short: as §1
Thymidylate synthase [21] = target: Thymidylate synthase (Homo sapiens, UniProt P04818); experiment: Inhibition of human thymidylate synthase
Chain of Thymidylate synthase (Homo sapiens, UniProt P04818) (P04818 whole entry): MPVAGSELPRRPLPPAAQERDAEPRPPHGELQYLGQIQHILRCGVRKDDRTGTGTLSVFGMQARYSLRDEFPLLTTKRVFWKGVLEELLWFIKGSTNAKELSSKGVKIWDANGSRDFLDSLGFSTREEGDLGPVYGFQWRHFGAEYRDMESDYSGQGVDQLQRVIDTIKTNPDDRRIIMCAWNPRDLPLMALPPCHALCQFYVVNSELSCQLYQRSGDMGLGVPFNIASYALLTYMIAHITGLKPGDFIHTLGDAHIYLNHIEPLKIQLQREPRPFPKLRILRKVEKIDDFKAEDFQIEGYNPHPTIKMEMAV

Thymidylate synthase [22] = target: T3, Thymidylate synthase (Lactobacillus casei, UniProt P00469); experiment: Inhibition of Lactobacillus casei thymidylate synthase; set-up: species or system Lacticaseibacillus casei
T3 sequence (P00469 whole entry): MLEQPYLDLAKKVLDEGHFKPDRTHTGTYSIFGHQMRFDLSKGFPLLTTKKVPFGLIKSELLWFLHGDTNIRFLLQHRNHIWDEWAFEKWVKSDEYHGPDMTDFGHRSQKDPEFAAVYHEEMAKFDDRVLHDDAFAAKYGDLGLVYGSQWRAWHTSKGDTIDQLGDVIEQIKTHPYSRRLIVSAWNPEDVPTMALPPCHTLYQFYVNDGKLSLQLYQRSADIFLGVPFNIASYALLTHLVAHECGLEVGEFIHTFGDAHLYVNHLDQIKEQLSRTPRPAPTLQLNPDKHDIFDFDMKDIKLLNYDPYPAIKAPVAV

Ratio Ki [3]: > 4 | Ki (Dihydrofolate reductase): 94 µM | Ki (Thymidylate synthase [5]): 16 µM | Ki (Thymidylate synthase [21]): > 132 µM | Ratio Ki [8]: > 8 | Ki (Thymidylate synthase [22]): 31 µM | Selectivity index (Homo sapiens): < 1
Compound: O=C1OC(c2ccc(O)c(I)c2)(c2ccc(O)c(I)c2)c2cccc3cccc1c23

Ki (Thymidylate synthase [5]): 8.1 µM
Compound: O=C1OC(c2ccc(O)c(Cl)c2)(c2ccc(O)c(Cl)c2)c2ccc3ccccc3c21

Ratio Ki [2]: 1 | Ratio Ki [3]: 3 | Ki (Dihydrofolate reductase): 28 µM | Ki (Thymidylate synthase [5]): 3.3 µM | Ki (Thymidylate synthase [21]): 5.7 µM | Ratio Ki [8]: 2 | Ki (Thymidylate synthase [22]): 2 µM | Ki (Thymidylate synthase [17]): 5.3 µM | Selectivity index (Homo sapiens): 5
Compound: O=C1OC(c2cc(Cl)c(O)c(Cl)c2)(c2cc(Cl)c(O)c(Cl)c2)c2cccc3cccc1c23

More lines, now with the values behind:

Compound: O=C1OC(c2ccc(O)c(F)c2)(c2ccc(O)c(F)c2)c2ccc(Cl)c3cccc1c23
MIC (Staphylococcus aureus [1]): 10 µg/mL (≈ 22.8 µM) | Ratio Ki [2]: > 223 | Ratio Ki [3]: > 136 | MIC (Escherichia coli [4]): > 50 µg/mL | Ki (Dihydrofolate reductase): 12 µM | Ki (Thymidylate synthase [5]): 6.5 µM | MIC (Listeria monocytogenes [6]): 25 µg/mL (≈ 57 µM) | MIC [7]: 10 µg/mL (≈ 22.8 µM) | MIC (Citrobacter): > 50 µg/mL | Ratio Ki [8]: > 38 | MIC (Staphylococcus aureus [9]): 10 µg/mL (≈ 22.8 µM) | MIC (Listeria monocytogenes [10]): 10 µg/mL (≈ 22.8 µM) | MIC (Enterococcus faecalis): 25 µg/mL (≈ 57 µM) | MIC [11]: 10 µg/mL (≈ 22.8 µM) | MIC (Listeria monocytogenes [12]): 10 µg/mL (≈ 22.8 µM) | MIC (Listeria monocytogenes [13]): 10 µg/mL (≈ 22.8 µM) | MIC (Staphylococcus aureus [14]): 10 µg/mL (≈ 22.8 µM) | MIC (Streptococcus): 10 µg/mL (≈ 22.8 µM) | MIC (Staphylococcus aureus [15]): 10 µg/mL (≈ 22.8 µM) | MIC (Listeria monocytogenes [16]): 10 µg/mL (≈ 22.8 µM) | Ki (Thymidylate synthase [17]): 1.1 µM | MIC (Escherichia coli [18]): > 50 µg/mL | Selectivity index (Homo sapiens): < 0.05 | MIC (Listeria monocytogenes [19]): 10 µg/mL (≈ 22.8 µM) | MIC (Listeria monocytogenes [20]): 10 µg/mL (≈ 22.8 µM)

Compound: O=C1OC(c2ccc(O)c(Br)c2)(c2ccc(O)c(Br)c2)c2c1ccc1ccccc21
Ratio Ki [2]: > 147 | Ratio Ki [3]: > 20 | Ki (Dihydrofolate reductase): 33 µM | Ki (Thymidylate synthase [5]): 2.7 µM | Ratio Ki [8]: > 49 | Ki (Thymidylate synthase [17]): 0.9 µM | Selectivity index (Homo sapiens): < 0.2

Compound: O=C1OC(c2ccc(O)cc2)(c2ccc(O)cc2)c2c1ccc1ccccc21
Ratio Ki [2]: > 30 | Ratio Ki [3]: > 12 | Ki (Thymidylate synthase [5]): 0.4 µM | Ki (Thymidylate synthase [21]): > 132 µM | Ratio Ki [8]: > 330 | Ki (Thymidylate synthase [17]): 4.4 µM | Selectivity index (Homo sapiens): < 1

Compound: O=C(O)c1cn(C2CC2)c2cc(N3CCNCC3)c(F)cc2c1=O [CIPROFLOXACIN]
MIC (Staphylococcus aureus [1]): 0.5 µg/mL (≈ 1.51 µM) | MIC (Escherichia coli [4]): > 25 µg/mL | MIC (Listeria monocytogenes [6]): 1 µg/mL (≈ 3.02 µM) | MIC [7]: 1 µg/mL (≈ 3.02 µM) | MIC (Citrobacter): > 25 µg/mL | MIC (Staphylococcus aureus [9]): 1.2 µg/mL (≈ 3.62 µM) | MIC (Listeria monocytogenes [10]): 1 µg/mL (≈ 3.02 µM) | MIC (Enterococcus faecalis): 12.5 µg/mL (≈ 37.7 µM) | MIC [11]: 2.5 µg/mL (≈ 7.54 µM) | MIC (Listeria monocytogenes [12]): 2.5 µg/mL (≈ 7.54 µM) | MIC (Listeria monocytogenes [13]): 2.5 µg/mL (≈ 7.54 µM) | MIC (Staphylococcus aureus [14]): 0.5 µg/mL (≈ 1.51 µM) | MIC (Streptococcus): > 5 µg/mL | MIC (Staphylococcus aureus [15]): 0.5 µg/mL (≈ 1.51 µM) | MIC (Listeria monocytogenes [16]): 2.5 µg/mL (≈ 7.54 µM) | MIC (Escherichia coli [18]): > 25 µg/mL | MIC (Listeria monocytogenes [19]): 2.5 µg/mL (≈ 7.54 µM) | MIC (Listeria monocytogenes [20]): 1 µg/mL (≈ 3.02 µM)
